The test system of the data set is human plasma protein binding, RED dialysis, LC/MS/MS. The experiment in a line: fraction bound to human plasma proteins – biochemical, rapid equilibrium dialysis, LC/MS/MS, ADME assay, late-stage follow-up (AID 1617). Conditions: stronger effect = higher value. The gist of the method:
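Material: spiked plasma, equilibrium dialysis; buffer or medium: Isotonic PBS, pH 7.4; compound dosing: two single doses, 1 and 10 µM final, 0.1% DMSO; timing: 4 h dialysis, 37 °C, shaken; technique: LC/MS/MS of matrix-matched buffer-side and plasma-side aliquots; read-out basis: percent bound, 100 minus free percentage from buffer-to-plasma concentration ratio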
Background: In equilibrium dialysis only unbound substance equilibrates across the membrane.

We go through one compound from PubChem BioAssay AID1617 (Sanford-Burnham Center for Chemical Genomics, 2009).

Each structure is given as a SMILES string. Activity calls are given as the source filed them.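 How the source made its calls: active means compound at least 90% bound to plasma protein at 1 µM; inactive means the rest.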

Take `Cc1cc(OCC(=O)Nc2ncn[nH]2)ccc1Cl`: the plasma protein bound (at 1 µM) was 27.9% (inactive) and the plasma protein bound (percent bound, at 10 µM) is 16.8%.
